Assay results as given in PMC9716260 (Cancer Discovery, 2022).

Columns and labels:
[1] = system: BRG1 binding sites in BT869 (H3.3K27M-glioma) neurospheres; assay: ATAC-seq chromatin accessibility in drug-treated BT869 neurospheres; type: cell-based, human; settings: BT869, 1 μmol/L, 24 and 48 hours
Method in brief: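 BT869 neurospheres were exposed to DMSO or 1 μmol/L BRG1/BRM inhibitor or degrader and collected 24 or 48 h later without FACS enrichment of viable cells. Bulk ATAC-seq was run as two biological replicates, each with two technical replicates. Genes linked to differentially accessible peaks were overlapped with single-cell H3K27M glioma metaprograms.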

BRG1/BRM = assay: Immunoblot for BRG1/BRM and cleaved PARP in degrader-treated neurospheres; type: cell-based, human
Method in brief: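 BT869, HSJD-DIPG007 and SU-DIPGXIIIP* neurospheres were collected 24, 48 and 72 h after rising degrader concentrations; SU-DIPGXIIIP* was also collected at 6 h. SU-DIPGXIIIP* gave nuclear extracts; the other two gave whole-cell lysates in NP-40/deoxycholate/SDS buffer with protease and phosphatase inhibitors. Blots were blocked in 5% milk/TBST, then BRG1, BRM, PARP, cleaved PARP, GAPDH and H3 antibodies at 1:1,000 overnight at 4°C, then HRP secondary 1 h at RT, then ECL.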

[2] = system: SW-13 BRG1/BRM-deficient adrenocortical carcinoma cell line; assay: Cell viability in BRG1/BRM-deficient control cell line; type: cell-based; settings: Homo sapiens, SW13
Method in brief: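 SW-13 cells were dosed with test compound at 24 and 96 h after plating, across 10 nmol/L to 10 μmol/L. Viability was read by CellTiter-Glo 7 days after drug exposure. Concentrations were log10-transformed and responses normalized to DMSO controls. Log IC50 was interpolated from a variable-slope least-squares fit.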

[3] = system: BT869 (H3.3K27M-glioma) subcutaneous tumors; assay: Subcutaneous xenograft, BT869; type: in vivo, NSG mice
Method in brief: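 Female NSG mice aged about 6–8 weeks were implanted with BT869 cells, 3 × 10^6 in PBS/Matrigel, into the right flank. Groups of 10 received the degrader at 50 mg/kg i.p. daily or vehicle for up to 60 days. BRG1 immunostaining was scored as nuclear DAB OD mean.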

BRG1 = BRG1 (Homo sapiens, UniProt P51532); assay: SILAC quantitative proteomics in BT869 neurospheres; type: cell-based; settings: BT869, 1 μmol/L, 2 days of treatment
Method in brief: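 BT869 cells were SILAC-labelled for 5 passages in custom TSM medium with heavy (13C615N2 lysine, 13C615N4 arginine) or light amino acids; incorporation was >95%. Cells (1.5 × 106) were seeded 1 day ahead, then given DMSO (light) or 1 μmol/L degrader (heavy) for 48 h. Lysis was in RIPA with protease inhibitors, benzonase and 1 mmol/L DTT. BCA-matched lysates were mixed 1:1. Significance came from a heteroscedastic two-tailed t test.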

[4] = Pharmacokinetic study, drug in plasma and brain after intraperitoneal dose; type: in vivo, CD1 mice; settings: after intraperitoneal administration, mass spectrometry
Method in brief: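 Female CD1 mice, three per time point, received a single i.p. dose of test compound in 10% hydroxypropyl β-cyclodextrin in sterile water. Plasma and brain were collected at 30 min, 2 h and 4 h and quantified by LC/MS-MS. Parameters came from a noncompartmental model.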

[5] = Kinetic solubility analysis; type: physicochemical; settings: PBS, pH 7.4, aqueous buffer, kinetic from dmso stock
Method in brief: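 Test compound as a 10 mmol/L DMSO stock was diluted into 50 mmol/L PBS, pH 7.4, to a final 200 μmol/L. This was done in the lower chamber of filter vials by a contract laboratory.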

[6] = Plasma level after a single subcutaneous injection; type: in vivo; settings: single subcutaneous injection of 50 mg/kg

Sequence of BRG1 (P51532 whole entry): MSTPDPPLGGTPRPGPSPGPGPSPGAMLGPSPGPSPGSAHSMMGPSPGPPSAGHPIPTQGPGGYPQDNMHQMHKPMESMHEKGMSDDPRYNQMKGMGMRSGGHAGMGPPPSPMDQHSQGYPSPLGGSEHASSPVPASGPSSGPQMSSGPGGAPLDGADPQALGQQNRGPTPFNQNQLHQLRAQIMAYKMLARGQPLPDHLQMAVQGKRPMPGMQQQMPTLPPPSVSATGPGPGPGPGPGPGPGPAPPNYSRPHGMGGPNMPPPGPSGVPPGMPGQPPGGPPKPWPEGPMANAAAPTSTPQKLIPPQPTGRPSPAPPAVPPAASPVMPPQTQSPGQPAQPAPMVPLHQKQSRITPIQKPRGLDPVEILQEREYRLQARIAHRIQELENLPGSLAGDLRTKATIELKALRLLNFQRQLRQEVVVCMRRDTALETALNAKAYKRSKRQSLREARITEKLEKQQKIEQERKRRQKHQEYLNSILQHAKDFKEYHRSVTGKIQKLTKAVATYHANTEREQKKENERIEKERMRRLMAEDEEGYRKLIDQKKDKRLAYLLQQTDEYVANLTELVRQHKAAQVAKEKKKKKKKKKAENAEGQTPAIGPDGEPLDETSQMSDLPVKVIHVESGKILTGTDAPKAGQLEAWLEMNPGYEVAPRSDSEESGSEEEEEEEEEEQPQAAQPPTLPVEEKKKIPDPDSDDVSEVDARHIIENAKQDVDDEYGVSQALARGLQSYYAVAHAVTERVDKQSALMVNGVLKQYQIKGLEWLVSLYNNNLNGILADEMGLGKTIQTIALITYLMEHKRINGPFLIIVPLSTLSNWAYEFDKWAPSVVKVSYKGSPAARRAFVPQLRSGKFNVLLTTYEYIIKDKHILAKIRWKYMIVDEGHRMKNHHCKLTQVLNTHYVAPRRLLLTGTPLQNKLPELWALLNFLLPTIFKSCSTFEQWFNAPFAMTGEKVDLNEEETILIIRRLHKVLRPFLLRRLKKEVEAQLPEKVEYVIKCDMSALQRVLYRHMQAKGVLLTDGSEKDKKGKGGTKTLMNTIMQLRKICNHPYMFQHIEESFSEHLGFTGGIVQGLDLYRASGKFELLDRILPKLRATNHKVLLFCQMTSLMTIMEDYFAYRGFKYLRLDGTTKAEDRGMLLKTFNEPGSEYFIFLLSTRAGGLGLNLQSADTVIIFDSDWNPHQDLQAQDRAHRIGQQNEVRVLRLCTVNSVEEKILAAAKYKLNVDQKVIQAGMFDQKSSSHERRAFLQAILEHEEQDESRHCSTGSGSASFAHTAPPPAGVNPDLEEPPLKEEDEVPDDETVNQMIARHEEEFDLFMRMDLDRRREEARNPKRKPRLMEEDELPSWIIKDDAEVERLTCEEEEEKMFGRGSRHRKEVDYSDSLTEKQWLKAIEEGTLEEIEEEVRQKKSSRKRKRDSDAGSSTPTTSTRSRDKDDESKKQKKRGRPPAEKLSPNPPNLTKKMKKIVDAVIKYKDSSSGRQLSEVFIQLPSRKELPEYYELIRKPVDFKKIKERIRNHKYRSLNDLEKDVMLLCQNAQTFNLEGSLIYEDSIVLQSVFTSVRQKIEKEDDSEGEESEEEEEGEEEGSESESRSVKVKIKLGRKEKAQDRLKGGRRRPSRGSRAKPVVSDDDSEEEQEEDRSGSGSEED

Row | SMILES | DNA accessibility at BRG1 binding sites (ATAC-seq) [1] | Time to degradation of BRG1/BRM (BRG1/BRM; SU-DIPGXIIIP* cells) | Lowest concentration degrading BRG1/BRM (BRG1/BRM; SU-DIPGXIIIP* cells, 6 hours) | IC50 [2] | Degradation of BRG1 in treated tumors ([3]; BT869 s.c., 50 mg/kg i.p. daily, versus vehicle) | Body weight and toxic effects (plasma, liver, spleen) ([3]; mice treated for 45 days, Compound 14 20 mg/kg i.p. daily, JQ-dS-4 50 mg/kg i.p. daily) | Proteins degraded (SILAC) (BRG1) | Blood–brain barrier penetrance [4] | solubility at 24 h [5] | Plasma levels [6] | Plasma levels ([6]; converted from ng/mL) | Time to complete degradation of BRG1/BRM (BRG1/BRM; BT869 cells) | Time to complete degradation of BRG1/BRM (BRG1/BRM; HSJD-DIPG007 cells) | Time to complete degradation of BRG1/BRM (BRG1/BRM; SU-DIPGXIIIP* cells)
1 | Cc1ncsc1-c1ccc([C@H](C)NC(=O)[C@@H]2C[C@@H](O)CN2C(=O)[C@@H](NC(=O)CN2CCN(c3cc(-c4ccccc4O)nnc3N)CC2)C(C)(C)C)cc1 [AU-15330, reference compound] | decrease in DNA accessibility at BRG1 binding sites | ≤ 6 h | 500 nmol/L |  |  |  |  |  |  |  |  |  |  | 
2 | O=C1CCC(N2C(=O)c3cccc(NCCCCNC(=O)c4cccc(C#Cc5cc(NC(=O)Nc6ccnc(Cl)c6)ccn5)c4)c3C2=O)C(=O)N1 (stereo not drawn) [JQ-dS-4, 3-((4-(3-(2-chloropyridin-4-yl)ureido)pyridin-2-yl)ethynyl)-N-(4-((2-(2,6-dioxopiperidin-3-yl)-1,3-dioxoisoindolin-4-yl)amino)butyl)benzamide] | decrease in DNA accessibility at BRG1 binding sites |  |  | 6 µM | negligible degradation of BRG1 | did not observe any significant changes in body weight or toxic effects | BRG1 was one of the top significant proteins degraded | limited penetration into brain tissue | < 1.56 µM | 240 ng/mL | ~0.3 µmol/L | 48 h | 72 h | 72 h
